In the library only some 0.55% were active in any assay of this set; here they are far more common.
TRPML3 ag: human mucolipin-3 channel agonism | Q8TDD5 | HEK293 TRPML3-YFP, Fluo-8 calcium fluorescence; 100% = the carbachol control signal | activation, % at 3 µM | hit rate 0.29% among 220,000;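 active means activation above its plate's cutoff, the mean activation of the plate's test wells plus 3 SD, cut at about 12% in these data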;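 further: 0% = DMSO only wells and 100% = carbachol wells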
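system = HEK293 cells stably carrying human TRPML3-YFP | doses = one concentration, 3 µM nominal, 0.3% DMSO | timing = dye loading 1 h 37 °C then 30 min ambient, 125 s read | detection = Fluo-8 calcium dye fluorescence, ex 470-495, em 515-575 nm | benchmarks = high control carbachol 87 µM, low control DMSO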
zfTRPN1 agonist: activates the zebrafish TRPN1 channel | activation, % at 3 µM | HEK293 zebrafish TRPN1-YFP, Fluo-8 calcium fluorescence; 100% = response to 87 µM carbachol | hit rate 0.18% among 220,000;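 active means activation above its plate's cutoff, the mean activation of test wells on that plate plus 3 SD, cut at about 19% in these data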;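 further: 0% = DMSO alone and 100% = 87 µM carbachol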
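Material: zebrafish TRPN1-YFP in HEK293 cells; Doses: single test compound dose, 3 µM nominal, 0.3% DMSO; Timing: dye loading 1 h at 37 °C, then 30 min room temperature; Technique: intracellular calcium fluorescence with Fluo-8; Benchmarks: high carbachol 87 µM, low DMSO alone.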
V1aR counter: activates human V1a receptor in oxytocin agonist counter-screen. hit rate 0.25% among 320,000. P37288. CHO-V1R cells, Fluo-8 calcium fluorescence, agonist mode; 0% DMSO, 100% 3 nM vasopressin. activation, % at 3 µM;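 active means activation above the mean activation of all tested compounds plus 3 SD, per screening run, cut at about 20% in these data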;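 further: signal is peak over basal fluorescence ratio across a 100 second FLIPR read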
OXTR agonist: human OXTR agonism; P30559; CHO-OTR cells, Fluo-8 calcium fluorescence; normalized: DMSO 0%, oxytocin 100%; activation, % at 3 µM; hit rate 0.32% among 320,000;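 active means activation above the mean of all tested compounds plus 3 SD, cutoff set per screening run, cut at about 20% in these data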;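 further: peak over basal fluorescence ratio from a 100 s FLIPR kinetic read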
Target sequence (P30559 whole entry, looked up): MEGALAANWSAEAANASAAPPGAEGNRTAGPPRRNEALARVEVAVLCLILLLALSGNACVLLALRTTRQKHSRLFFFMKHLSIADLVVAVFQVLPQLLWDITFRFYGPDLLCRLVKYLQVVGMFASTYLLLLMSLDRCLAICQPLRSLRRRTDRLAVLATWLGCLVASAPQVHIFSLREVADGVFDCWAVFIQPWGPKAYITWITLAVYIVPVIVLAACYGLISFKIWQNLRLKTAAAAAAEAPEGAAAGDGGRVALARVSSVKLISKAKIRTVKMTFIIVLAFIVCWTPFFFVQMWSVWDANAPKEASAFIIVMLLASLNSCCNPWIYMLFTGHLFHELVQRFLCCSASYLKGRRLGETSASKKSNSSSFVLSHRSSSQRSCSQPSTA
OXTR potentiate: potentiates the human oxytocin receptor response; CHO-OTR cells, Fluo-8 calcium fluorescence, potentiator mode; 0% = oxytocin EC15, 100% = EC100; P30559; activation, % at 3 µM; AID 2445; hit rate 0.061% among 320,000;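 active means activation above that plate's cutoff, the mean activation of tested compounds plus 3 SD, cut at about 6.6% in these data, passing the limit was not always enough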;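 further: 100% uses oxytocin at 75 nM as the full agonist control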
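System: human OTR in CHO cells; Also added: sub-maximal oxytocin, roughly EC15; Timing: compound 6 min at room temperature before oxytocin, 100 s read; Technique: Fluo-8 intracellular calcium fluorescence, ex 470-495, em 515-575 nm; Controls: oxytocin EC15 low and EC100 high; Replication: singlicate.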
TRPN1 counter: counter-screen for TRPML3 agonists: agonists of zebrafish TRPN1 channel | HEK293 zebrafish TRPN1-YFP, Fluo-8 calcium fluorescence; scaled: carbachol wells 100%, DMSO wells 0% | shares compounds with TRPML3 ag | hit rate 10% among 310 | activation, % at 3 µM;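 active means mean activation over replicates above a set limit taken from the earlier TRPN1 channel primary screen, cut at about 19% in these data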;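 further: 100% = carbachol and 0% = 0.3% DMSO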
TRPML3 confirm: human TRPML3 agonism, confirmation | shares compounds with TRPML3 ag | HEK293 TRPML3-YFP, Fluo-8 calcium fluorescence; 100% set by carbachol, 0% by DMSO | activation, % at 3 µM | hit rate 80% among 310 | AID 1526;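 active means activation above a set limit derived from the earlier primary screen, cut at about 12% in these data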
OXTR agonist cf: confirmation of human oxytocin receptor agonists; shares compounds with OXTR agonist; CHO-OTR cells, Fluo-8 calcium fluorescence, agonist; activation, % at 3 µM; hit rate 20% among 390;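 active means mean activation above about 20% derived from the earlier single-dose screen, limit read from the data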;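 further: peak over minimum fluorescence ratio per well during a 100 second FLIPR read; 0% = DMSO alone and 100% = oxytocin high control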
V1aR counter 3x: counter-screen for oxytocin receptor agonists: V1a receptor agonists | hit rate 10% among 390 | CHO-V1R cells, Fluo-8 calcium fluorescence, agonist | activation, % at 3 µM | shares compounds with OXTR agonist | AID 434991;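 active means mean activation over triplicate exceeds the hit threshold set in the earlier primary screen, cut at about 20% in these data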;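 further: peak over basal fluorescence ratio within a 100 second read; 0% = DMSO alone and 100% = 3 nM vasopressin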
V1aR agonist cf: human V1a receptor agonism, confirmation; shares compounds with V1aR counter; CHO-V1R cells, Fluo-8 calcium fluorescence, agonist; activation, % at 3 µM; hit rate 20% among 180; AID 434964;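 active means average activation exceeds primary screen hit cutoff, cut at about 21% in these data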;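 further: peak over basal fluorescence ratio during a 100 s FLIPR read; 0% = DMSO only wells and 100% = 3 nM vasopressin wells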
OXTR ag counter: counter-screen for V1a receptor agonists: oxytocin receptor agonists | shares compounds with V1aR counter | CHO-OTR cells, Fluo-8 calcium fluorescence, agonist | activation, % at 3 µM | hit rate 10% among 180;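 active means mean activation over three repeats above the cutoff from the earlier oxytocin receptor agonist screen, cut at about 20% in these data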;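 further: peak over minimum fluorescence ratio within a 100 second FLIPR read; 0% = DMSO only wells and 100% = oxytocin high control wells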
An asterisk follows results filed as active; · = not tested or not shown.

SMILES	TRPML3 ag	zfTRPN1 agonist	V1aR counter	OXTR agonist	OXTR potentiate	OXTR agonist cf	V1aR counter 3x	others
Cc1c(Cl)cccc1NC(=S)NNc1ncc(C(F)(F)F)cc1Cl	2	5	16	29*	-12	7	7
CC(=O)c1sc2nsc(SCCN3CCCCC3)c2c1N	1	2	1	2	1	·	·
Cc1cc(C)cc(N(CC(=O)N2CCC(C)CC2)S(=O)(=O)c2ccccc2)c1	8	-2	-2	-2	-7	·	·
COc1ccc(CNc2nc3ccccc3n2C)c(OC)c1	0	0	4	4	1	·	·
Cc1cc(C)nc(/N=C(\N)Nc2ccc(CC(=O)OC(C)C)cc2)n1	·	·	18	26*	-23	8	12
COc1ccc(S(=O)(=O)N2CCC(C)CC2)cc1OC	·	·	0	0	-1	·	·
CC(=O)Nc1ccc(S(=O)(=O)NNC(=O)C(=O)NNc2ccccn2)cc1	0	0	1	0	-6	·	·
COC(=O)c1c(NC(C)=O)sc2c1CCCCC2	1	0	0	-2	-2	·	·
CCOc1ccc(N2CC(C(=O)Nc3ccncc3)CC2=O)cc1 (centres undefined)	·	·	0	0	-9	·	·
COc1ccccc1S(=O)(=O)CC(O)COc1ccccc1Cl (centres undefined)	·	·	2	0	-8	·	·
O=C(c1cccc(C(F)(F)F)c1)C1CCCN(C(=O)CCCN2CCCC2=O)C1 (centres undefined)	1	1	2	1	-1	·	·
Cc1cccc(OCC(O)Cn2c(=N)n(Cc3ccccc3)c3ccccc32)c1 (centres undefined)	-1	-1	18	31*	-13	7	6
O=C(NNc1ccnc2cc(Cl)ccc12)C1CCCCC1	3	5	6	14	-10	·	·
CCCCNC(=O)CCCn1c(=S)[nH]c2cc3c(cc2c1=O)OCO3	1	1	-2	22*	-2	-1	0
CCC1CCCCN1CCCNC(=O)c1ccc(N2CCOCC2)c(NS(=O)(=O)c2ccc(OC)cc2)c1 (centres undefined)	1	-3	21*	1	-6	·	·	V1aR agonist cf=0;OXTR ag counter=0
O=c1c2nncn2c2cccnc2n1CCNc1ncc(C(F)(F)F)cc1Cl	1	1	0	0	-4	·	·
COc1ccc(-c2ccc(C#N)c(SCC(=O)NCCc3ccccc3)n2)cc1OC	0	-1	-1	-3	-3	·	·
CSc1nc(N2CCOCC2)c2c(c1C#N)CC(C)(C)OC2	0	-1	-1	-2	-11	·	·
O=C1c2cccc3c(N4CCCCC4)ccc(c23)C(=O)N1CCO	13*	8	22*	16	-25	·	·	TRPN1 counter=18;TRPML3 confirm=10;V1aR agonist cf=32*;OXTR ag counter=18
COc1ccc(CCn2c(C(C)C)nc3c(c(=O)c4ccccc4n3C)c2=O)cc1	0	-2	10	30*	-19	0	13
O=C(CN1C(=O)C(=O)N(Cc2ccco2)C1=O)c1c[nH]c2ccccc12	1	2	-1	0	-4	·	·
O=C(NC1CCN(S(=O)(=O)c2ccccc2F)CC1)c1ccco1	·	·	2	1	3	·	·
Nc1c(C(=O)NCc2ccccc2)nnn1Cc1ccccc1	0	0	4	2	-7	·	·
Cc1sc(NC(=O)c2ccco2)c(CN2CCN(c3ccccc3)CC2)c1C	-1	-1	-1	-1	-5	·	·
Cc1cccc(Oc2ccc(NC(=O)C3=CC=CN4CCS(=O)(=O)N=C34)cc2)c1	·	·	7	21*	-11	11	3
SMILES	TRPML3 ag	zfTRPN1 agonist	V1aR counter	OXTR agonist	OXTR potentiate	OXTR agonist cf	V1aR counter 3x	others
O=C(CN1CCN(CC(=O)Nc2ccc(OCc3ccccc3)cc2)CC1)Nc1ccc(F)cc1	2	1	15	21*	-12	9	9
CCCC(=O)Oc1c(S(=O)(=O)c2ccc(C)cc2)c(C)nn1C(C)(C)C	26*	0	0	0	2	·	·	TRPN1 counter=6;TRPML3 confirm=84*
C[C@H](NC(=O)c1[nH]cnc1C(=O)Nc1ccccc1)c1ccccc1	·	·	0	-1	-4	·	·
OC(CNC1CCCCCC1)COc1cccc2ccccc12 (centres undefined)	·	·	12	20*	-16	8	5
Cc1cc(C)cc(OCC(O)CN2CCC(CN3C(=O)c4cccc5cccc(c45)C3=O)CC2)c1 (centres undefined)	·	·	16	25*	-11	3	1
CSc1ccc2c(c1)N(CCC1CCCCN1C)c1ccccc1S2 (centres undefined)	1	2	9	24*	-10	16	5
COc1ccc(Cl)cc1NC(=O)NCC1CCN(Cc2cc(C)ccc2C)CC1	·	·	18	21*	-19	6	4
NS(=O)(=O)c1ccc(Nc2ccccc2)c([N+](=O)[O-])c1	0	0	4	2	-11	·	·
CCCCCCOc1ccc(OCC(O)CN2C(=O)NC(C)(C)C2=O)cc1 (centres undefined)	0	1	14	24*	-11	5	2
CCN1/C(=C/c2ccc3cc(C)ccc3[n+]2CC)Sc2cc(C)c(C)cc21	20*	49*	·	·	·	·	·
CC(=O)c1sc(NC(=O)C2(F)C(F)(F)C(F)(F)C(F)(F)C(F)(F)C2(F)F)nc1C	22*	19	11	21*	-11	16	11	TRPN1 counter=31*;TRPML3 confirm=16*
N#C/C(=C\c1ccncc1)c1nc2ccccc2[nH]1	1	0	·	·	·	·	·
COc1ccc(/C=N/NC(=O)c2nnn(-c3nonc3N)c2-c2cccs2)cc1OC	·	·	11	6	-9	·	·
N#Cc1c(N)[nH]c(=S)c(C#N)c1-c1ccccc1	1	2	0	2	2	·	·
COc1cc(C(=O)NC(=S)NNC(=O)[C@H]2C[C@@H]2c2ccccc2)cc(OC)c1OC	14*	11	10	28*	-16	12	19	TRPN1 counter=25*;TRPML3 confirm=33*
